The record followed here is ChEMBL document CHEMBL4477202, “Synthesis and evaluation of duocarmycin SA analogs incorporating the methyl 1,2,8,8a-tetrahydrocyclopropa[c]imidazolo[4,5-e]indol-4-one-6-carboxylate (CImI) alkylation subunit” (Bioorg Med Chem, 2016).

In test [1] the test system is Betapolyomavirus macacae. The experiment in a line: Induction of alkylation at Simian virus 40 150-bp DNA w794 at 10^-5 to 10^-7/M after 24 hrs by PAGE and autoradiography method. A digest of the protocol:
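w794 DNA incubated with agent at 23 °C for 24 h. Unbound agent was removed by EtOH precipitation, then the DNA was heated at 100 °C for 30 min to cleave strands at alkylated sites. Fragments were resolved by 8% denaturing PAGE against Sanger G, C, A and T sequencing lanes and untreated control DNA, and detected by autoradiography.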

In test [2] the test system is L1210. The experiment in a line: Cytotoxicity against mouse L1210 cells assessed as cell growth inhibition. In kind it is functional, cell-based.
The test system of test [3] is Betapolyomavirus macacae. Description: Induction of alkylation at Simian virus 40 150-bp DNA w794 after 24 hrs by PAGE and autoradiography method. The essentials: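 Labelled w794 DNA incubated with agent at 23 °C for 24 h. Unbound agent removed by EtOH precipitation, then thermolysis at 100 °C for 30 min to cleave strands at alkylation sites. Fragments resolved by 8% denaturing PAGE and read by autoradiography, alongside untreated control DNA and Sanger G, C, A, T sequencing lanes.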

The nature of test [4]: Solvolysis reactivity of the compound in presence of Cd(acac)2 at 23 degC in MeoH solution by UV spectrophotometry.
Test [5] in a line: Solvolysis reactivity of the compound in presence of Ni(acac)2 at 23 degC in MeoH solution by UV spectrophotometry.
Test [6] in a line: Solvolysis reactivity of the compound in phosphate buffer assessed as half life at pH 3 upto 187 hrs by UV spectrophotometry. A digest of the protocol: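 UV spectra taken hourly for the first 8 h, then every 12 h, over 0–187 h until absorbance stopped changing. Rate constant and t1/2 derived from initial (A_i) and final (A_f) absorbance.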
Test [7] can be described thus: Solvolysis reactivity of the compound in presence of Cu(acac)2 at 23 degC in MeoH solution by UV spectrophotometry.
A short description of test [8]: Solvolysis reactivity of the compound in presence of Zn(acac)2 at 23 degC in MeoH solution by UV spectrophotometry.
A short description of test [9]: Solvolysis reactivity of the compound in presence of Pb(acac)2 at 23 degC in MeoH solution by UV spectrophotometry.
Test [10] can be described thus: Solvolysis reactivity of the compound in phosphate buffer at pH 7 upto 187 hrs by UV spectrophotometry.
Test [11] in a line: Solvolysis reactivity of the compound in aqueous buffer assessed as half life at pH 2 by UV spectrophotometry.
Test [12] is described as follows: Solvolysis reactivity of the compound in aqueous buffer assessed as solvolytic rate constant at pH 2 by UV spectrophotometry.

SMILES strings stand for the structures. Active and inactive are the calls of the source. The calls are words filed in the database; no cut-off is given here.

`COC(=O)c1nc2c3c(cc(O)c2[nH]1)N(C(=O)c1cc2cc(OC)c(OC)c(OC)c2[nH]1)C[C@H]3CCl`: the outcome in test [1] was Active.

As a reminder, the IC50 is the concentration that gives 50% inhibition. On to `COC(=O)c1cc2c([nH]1)C(=O)C=C1N(C(=O)c3cc4cc(NC(=O)c5cc6ccccc6[nH]5)ccc4[nH]3)C[C@@H]3C[C@@]123`, for which the IC50 in test [2] turned out to be 0.15 nM.

In the case of `COC(=O)c1nc2c([nH]1)C(=O)C=C1N(C(=O)c3cc4cc(NC(=O)c5cc6ccccc6[nH]5)ccc4[nH]3)C[C@@H]3C[C@@]123`, in [2], the IC50 was found to be 0.7 nM.

As for `COC(=O)c1nc2c([nH]1)C(=O)C=C1N(C(=O)c3cc4cc(OC)c(OC)c(OC)c4[nH]3)C[C@H]3C[C@]123`, in test [3], the result was inactive. In addition, the half-maximal inhibitory concentration (IC50) in test [2] was 0.05 nM.

For the compound `COC(=O)c1nc2c([nH]1)C(=O)C=C1N(C(=O)OC(C)(C)C)CC3CC123` (stereo unspecified), the Stability entry in [4], in test [5], in [7], in test [8] and in test [9] was “Stable” in each case. For the same compound, in test [6], the T1/2 worked out at 34.7 h.

For `COC(=O)c1nc2c([nH]1)C(=O)C=C1N(C(=O)OC(C)(C)C)C[C@H]3C[C@]123`, in test [2], the IC50 stood at 70 nM.

As for `COC(=O)c1nc2c([nH]1)C(=O)C=C1N(C(=O)c3cc4cc(NC(=O)c5cc6ccccc6[nH]5)ccc4[nH]3)C[C@H]3C[C@]123`, in test [2], the 50% inhibitory concentration (IC50) stood at 0.04 nM.

As to `COC(=O)c1cc2c([nH]1)C(=O)C=C1N(C(=O)OC(C)(C)C)CC3CC123` (stereo unspecified), the Stability result in test [4], in [10], in [5], in [7], in test [8] and in test [9] was “Stable” throughout. Besides, the T1/2 in [6] came out at 177 h.

For the compound `COC(=O)c1nc2c([nH]1)C(=O)C=C1N(C(=O)c3cc4cc(OC)c(OC)c(OC)c4[nH]3)C[C@@H]3C[C@@]123`, the IC50 in test [2] amounted to 2.2 nM.

Regarding `COC(=O)c1cc2c([nH]1)C(=O)C=C1N(C(=O)c3cc4cc(OC)c(OC)c(OC)c4[nH]3)C[C@H]3C[C@]123`, the outcome in test [3] was Active.

For `COC(=O)c1nc2c([nH]1)C(=O)C=C1N(C(=O)OC(C)(C)C)C[C@@H]3C[C@@]123`, in test [2], the IC50 is 1100 nM.

As for `Cc1c[nH]c2c1[C@@]13C[C@@H]1CN(C(=O)OC(C)(C)C)C3=CC2=O`, the T1/2 in [11] stood at 37 h. In addition, in test [12], the K was found to be 5.26 ×10⁻⁶ /s.

For `COC(=O)c1cc2c([nH]1)C(=O)C=C1N(C(=O)c3cc4cc(NC(=O)c5cc6ccccc6[nH]5)ccc4[nH]3)C[C@H]3C[C@]123`, the IC50 in [2] amounted to 0.004 nM.
